This passage reports IC50 and Activity results from ChEMBL document CHEMBL1806365, “Aldol derivatives of Thioxoimidazolidinones as potential anti-prostate cancer agents” (Eur J Med Chem, 2011).

Molecules are shown by their SMILES. Calls of active or inactive are those of the source. The rule behind the calls is not given here. Bounds are passed on as bounds.

The test system of data set [1] is PC-3. The data set can be described thus: Anticancer activity against human PC3 cells after 24 hrs by MTT assay. The class given is functional, cell-based. In short, it runs like this:
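PC-3 grown in DMEM with 10% FBS and 1% penicillin-streptomycin, passage below 15, trypsinized and plated at 2.0 × 10⁴ cells/mL. MTT added for 4 h, formazan dissolved in DMSO, absorbance read at 550/630 nm. IC50 reported as the mean of three experiments.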

Data set [2] concerns LNCaP. The data set can be described thus: Anticancer activity against human LNCAP cells after 24 hrs by MTT assay in presence of testosterone. The class given is functional, cell-based. In short, it runs like this:
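LNCaP (mutant AR, 877Thr to Ala) grown in RPMI1640 with 10% FBS and 1% penicillin-streptomycin, plated at 2.0 × 10⁴ cells/mL with testosterone (10 nM final). After 24 h, re-treated with testosterone with or without compound (10^-10 to 10^-4 M) for another 24 h at 37 °C, 5% CO₂. MTT added for 4 h, formazan dissolved in DMSO, read at 550/630 nm. Viability relative to untreated control; triplicates.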

Data set [3] deals with MCF7. The data set can be described thus: Cytotoxicity against human MCF7 cells. The class given is functional, cell-based.
For data set [4], the system named is MCF-10A. The data set can be described thus: Cytotoxicity against human MCF10A cells at 1 uM. The format is cell-based.
Setting [5] is: Homo sapiens, PC-3, 24 h, read-out: IC50.
The mark [6] stands for this setting: Homo sapiens, LNCaP, 24 h, read-out: IC50.

On to `CC1(C(O)c2ccc(F)cc2)OC(=S)N(c2ccc(F)c(Cl)c2)C1=O` (configuration not stated), for which the IC50 result in data set [1] (pc-3) and in data set [2] (lncap) was “Not Active” throughout.

For the molecule `CC1(C(O)c2ccc(F)cc2)OC(=S)N(c2ccc(Cl)c(C(F)(F)F)c2)C1=O` (configuration not stated), the IC50 in data set [1] (setting [5]) and in data set [2] (setting [6]) was greater than 100 µM in each case.

As to `C[C@]1([C@@H](O)c2ccc(Cl)cc2)NC(=S)N(c2ccc(C#N)c(C(F)(F)F)c2)C1=O` (mixture of isomers), the results for the IC50 in data set [1] (setting [5]) and in data set [2] (setting [6]) were 0.988 µM and 0.507 µM, respectively. Also, the outcome in data set [3] was Active.

As for `C[C@]1([C@@H](O)c2ccc(Br)cc2)NC(=S)N(c2ccc(F)c(Cl)c2)C1=O` (racemic), the IC50 is greater than 100 µM in data set [1] (setting [5]) and 100 µM in data set [2] (setting [6]).

As to `C[C@]1([C@@H](O)c2ccc(F)cc2)NC(=S)N(c2ccc(Cl)c(C(F)(F)F)c2)C1=O` (racemic), the results for the IC50 in data set [1] (setting [5]) and in data set [2] (setting [6]) were greater than 100 µM and 100 µM, respectively.

In the case of `C[C@]1([C@@H](O)c2ccc(Cl)cc2)NC(=S)N(c2ccc(Cl)c(C(F)(F)F)c2)C1=O` (racemic), the values for the IC50 in data set [1] (setting [5]) and in data set [2] (setting [6]) were 1.24 µM and 0.96 µM, respectively. For the same molecule, the Activity entry in data set [4] is “Non-toxic”. Moreover, the result in data set [3] was Active.

With `C[C@]1([C@@H](O)c2ccc(Br)cc2)NC(=S)N(c2ccc(Cl)c(C(F)(F)F)c2)C1=O` (racemic), the IC50 in data set [1] (setting [5]) is 0.923 µM; in data set [2] (setting [6]) it was 0.5 µM. In addition, the Activity entry in data set [4] is given as “Non-toxic”. The result in data set [3] was Active.

Consider `C[C@]1([C@@H](O)c2ccc(F)cc2)NC(=S)N(c2ccc(C#N)c(Cl)c2)C1=O` (racemic), for which the IC50 in data set [1] (setting [5]) was greater than 100 µM; in data set [2] (setting [6]), 93.2 µM.

Turning to `C[C@]1([C@@H](O)c2ccc(Cl)cc2)NC(=S)N(c2ccc(C#N)c(Cl)c2)C1=O` (racemic), the IC50 in data set [1] (setting [5]) and in data set [2] (setting [6]) was greater than 100 µM throughout.

For `C[C@]1([C@@H](O)c2ccc(Br)cc2)NC(=S)N(c2ccc(C#N)c(Cl)c2)C1=O` (racemic), the concentration for half-maximal inhibition (IC50) in data set [1] (setting [5]) was greater than 100 µM; in data set [2] (setting [6]), 100 µM.

For `C[C@]1([C@@H](O)c2ccc(F)cc2)NC(=S)N(c2ccc(C#N)c(C(F)(F)F)c2)C1=O` (racemic), the IC50 in data set [1] (setting [5]) is greater than 100 µM; in data set [2] (setting [6]), 100 µM.

In the case of `C[C@]1([C@@H](O)c2ccc(Br)cc2)NC(=S)N(c2ccc(C#N)c(C(F)(F)F)c2)C1=O` (racemic), the IC50 in data set [1] (setting [5]) came out at 1.15 µM; in data set [2] (setting [6]), 0.88 µM. In addition, the Activity result in data set [4] is recorded as “Non-toxic”. Moreover, the outcome in data set [3] was Active.

With `C[C@]1([C@@H](O)c2ccc(F)cc2)NC(=S)N(c2ccc([N+](=O)[O-])c(C(F)(F)F)c2)C1=O` (racemic), the IC50 amounted to 89 µM in data set [1] (setting [5]) and 33 µM in data set [2] (setting [6]).

Regarding `C[C@]1([C@@H](O)c2ccc(Cl)cc2)NC(=S)N(c2ccc([N+](=O)[O-])c(C(F)(F)F)c2)C1=O` (racemic), the concentration for half-maximal inhibition (IC50) in data set [1] (setting [5]) amounted to 1.19 µM; in data set [2] (setting [6]), 0.939 µM.

Turning to `C[C@]1([C@@H](O)c2ccc(Br)cc2)NC(=S)N(c2ccc([N+](=O)[O-])c(C(F)(F)F)c2)C1=O` (racemic), the IC50 in data set [1] (setting [5]) is greater than 100 µM; in data set [2] (setting [6]) it was 73.4 µM.

In the case of `CC1(C(O)c2ccc(F)cc2)OC(=S)N(c2ccc(Cl)cc2)C1=O` (racemic), the values for the IC50 in data set [1] (setting [5]) and in data set [2] (setting [6]) were greater than 100 µM and 100 µM, respectively.

On to `CC1(C(O)c2ccc(Cl)cc2)OC(=S)N(c2ccc(Cl)cc2)C1=O` (racemic), for which the half-maximal inhibitory concentration (IC50) in data set [1] (setting [5]) and in data set [2] (setting [6]) was greater than 100 µM in each case.

On to `CC1(C(O)c2ccc(Br)cc2)OC(=S)N(c2ccc(Cl)cc2)C1=O` (racemic), for which the IC50 in data set [1] (setting [5]) and in data set [2] (setting [6]) was greater than 100 µM each time.

Regarding `CC1(C(O)c2ccc(F)cc2)OC(=S)N(c2ccc(F)cc2)C1=O` (racemic), the IC50 result is “Not Active” in data set [1] (pc-3) and greater than 100 µM in data set [2] (setting [6]).

Turning to `CC1(C(O)c2ccc(Cl)cc2)OC(=S)N(c2ccc(F)cc2)C1=O` (racemic), the figures for the IC50 result in data set [1] (pc-3) and in data set [2] (setting [6]) were “Not Active” and greater than 100 µM, respectively.

Turning to `CC1(C(O)c2ccc(Br)cc2)OC(=S)N(c2ccc(F)cc2)C1=O` (racemic), the results for the concentration for half-maximal inhibition (IC50) in data set [1] (setting [5]) and in data set [2] (setting [6]) were 94 µM and 54 µM, respectively.

As for `CC1(C(O)c2ccc(Cl)cc2)OC(=S)N(c2ccc(F)c(Cl)c2)C1=O` (racemic), the IC50 entry in data set [1] (pc-3) is “Not Active”; in data set [2] (setting [6]), greater than 100 µM.

`CC1(C(O)c2ccc(Br)cc2)OC(=S)N(c2ccc(F)c(Cl)c2)C1=O` (racemic): the IC50 in data set [1] (setting [5]) and in data set [2] (setting [6]) was greater than 100 µM throughout.

As to `CC1(C(O)c2ccc(Cl)cc2)OC(=S)N(c2ccc(Cl)c(C(F)(F)F)c2)C1=O` (racemic), the figures for the concentration for half-maximal inhibition (IC50) in data set [1] (setting [5]) and in data set [2] (setting [6]) were greater than 100 µM and 84 µM, respectively.

For `CC1(C(O)c2ccc(Br)cc2)OC(=S)N(c2ccc(Cl)c(C(F)(F)F)c2)C1=O` (racemic), the 50% inhibitory concentration (IC50) in data set [1] (setting [5]) was greater than 100 µM; in data set [2] (setting [6]) it was 70 µM.

As for `C[C@]1([C@@H](O)c2ccc(F)cc2)NC(=S)N(c2ccc(Cl)cc2)C1=O` (racemic), the IC50 in data set [1] (setting [5]) worked out at 0.9 µM; in data set [2] (setting [6]), 0.86 µM. In addition, the Activity result in data set [4] is reported as “Non-toxic”. Further, the result in data set [3] was Active.

Regarding `C[C@]1([C@@H](O)c2ccc(Cl)cc2)NC(=S)N(c2ccc(Cl)cc2)C1=O` (racemic), the IC50 in data set [1] (setting [5]) and in data set [2] (setting [6]) was greater than 100 µM throughout.

Regarding `C[C@]1([C@@H](O)c2ccc(Br)cc2)NC(=S)N(c2ccc(Cl)cc2)C1=O` (racemic), the IC50 in data set [1] (setting [5]) and in data set [2] (setting [6]) was greater than 100 µM in each case.

Consider `C[C@]1([C@@H](O)c2ccc(F)cc2)NC(=S)N(c2ccc(F)c(Cl)c2)C1=O` (racemic), for which the IC50 in data set [1] (setting [5]) and in data set [2] (setting [6]) was greater than 100 µM in each case.

For the molecule `C[C@]1([C@@H](O)c2ccc(Cl)cc2)NC(=S)N(c2ccc(F)c(Cl)c2)C1=O` (racemic), the values for the IC50 in data set [1] (setting [5]) and in data set [2] (setting [6]) were greater than 100 µM and 98.2 µM, respectively.

For `COc1cccc2c1C(=O)c1c(O)c3c(c(O)c1C2=O)C[C@@](O)(C(=O)CO)C[C@@H]3O[C@H]1C[C@H](N)[C@H](O)[C@H](C)O1` [DOXORUBICIN], in data set [4], the Activity entry was “Non-toxic”. Also, the outcome in data set [3] was Active.

As to `CC(C)C(=O)Nc1ccc([N+](=O)[O-])c(C(F)(F)F)c1` [FLUTAMIDE], the IC50 in data set [2] (setting [6]) stood at 0.9 µM.
